pEC50, pKi: −log10 of the molar value.
Legend:
Glucocorticoid receptor [1] = target: T1, Glucocorticoid receptor (Homo sapiens, UniProt P04150); experiment: Agonist activity at glucocorticoid receptor in human A549 cells assessed as inhibition of PMA-induced AP-1 activation by luciferase reporter gene assay; format: cell-based
T1 sequence (P04150 whole entry): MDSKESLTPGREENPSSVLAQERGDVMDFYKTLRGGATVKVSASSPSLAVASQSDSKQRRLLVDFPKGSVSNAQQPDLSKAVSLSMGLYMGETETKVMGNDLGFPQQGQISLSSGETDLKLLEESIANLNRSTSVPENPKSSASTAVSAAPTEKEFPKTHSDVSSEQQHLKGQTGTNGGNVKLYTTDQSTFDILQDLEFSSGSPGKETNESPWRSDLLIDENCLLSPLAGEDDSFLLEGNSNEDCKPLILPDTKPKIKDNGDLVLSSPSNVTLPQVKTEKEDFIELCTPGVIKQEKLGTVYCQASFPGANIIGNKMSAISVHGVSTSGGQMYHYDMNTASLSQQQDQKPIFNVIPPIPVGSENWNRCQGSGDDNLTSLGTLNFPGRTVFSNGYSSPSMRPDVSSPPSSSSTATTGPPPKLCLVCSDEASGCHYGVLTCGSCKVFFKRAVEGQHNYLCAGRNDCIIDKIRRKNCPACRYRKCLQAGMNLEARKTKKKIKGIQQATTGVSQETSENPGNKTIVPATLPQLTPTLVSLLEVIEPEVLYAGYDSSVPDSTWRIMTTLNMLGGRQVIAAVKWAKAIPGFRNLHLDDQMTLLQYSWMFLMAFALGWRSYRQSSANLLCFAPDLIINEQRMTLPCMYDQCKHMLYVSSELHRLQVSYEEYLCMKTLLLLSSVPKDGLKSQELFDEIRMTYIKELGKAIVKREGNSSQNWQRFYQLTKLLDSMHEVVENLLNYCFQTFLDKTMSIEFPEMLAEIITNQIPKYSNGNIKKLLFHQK

[2] = target: T2, Glucocorticoid receptor (Homo sapiens) (UniProt P04150); experiment: Agonist activity at glucocorticoid receptor in human A549 cells assessed as inhibition of IL-1beta-induced NF-kappaB dependent E-selectin activation by luciferase reporter gene assay relative to dexamethasone; format: cell-based
T2 sequence (whole entry): T1 sequence (P04150 whole entry)

Glucocorticoid receptor [3] = target: T1, Glucocorticoid receptor; experiment: Agonist activity at glucocorticoid receptor in human A549 cells assessed as inhibition of IL-1beta-induced NF-kappaB dependent E-selectin activation by luciferase reporter gene assay; format: cell-based
Glucocorticoid receptor [4] = target: T1, Glucocorticoid receptor; experiment: Binding affinity to glucocorticoid receptor (unknown origin) by fluorescence polarization assay
[5] = target: T2, Glucocorticoid receptor (Homo sapiens); experiment: Transactivation of glucocorticoid receptor ligand binding domain (unknown origin) transfected in human HeLa cells assessed as activation of NP-1 by GAL4 luciferase reporter gene assay relative to dexamethasone; format: cell-based
In short: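 HeLa line (NP-1) stably transfected with a GR ligand binding domain chimera in a GAL4 luciferase reporter system, run in agonist mode. Direct GR-LBD activation read as increased luciferase activity. Means of two or more experiments in triplicate.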

[6] = target: T2, Glucocorticoid receptor (Homo sapiens); experiment: Agonist activity at glucocorticoid receptor in human A549 cells assessed as inhibition of PMA-induced AP-1 activation by luciferase reporter gene assay relative to dexamethasone; format: cell-based
In short: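 A549 lung epithelial cells stably carrying a luciferase reporter with 5 copies of the AP-1 response element; AP-1 induced with PMA (15 ng/ml). Compound inhibition of induction read as decreased luciferase. […] Means of two or more experiments in triplicate.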

Glucocorticoid receptor [7] = target: T1, Glucocorticoid receptor; experiment: Transactivation of glucocorticoid receptor ligand binding domain (unknown origin) transfected in human HeLa cells assessed as activation of NP-1 by GAL4 luciferase reporter gene assay; format: cell-based

Structure (SMILES)	pEC50 (Glucocorticoid receptor [1])	Efficacy [2] [%]	pEC50 (Glucocorticoid receptor [3])	pKi (Glucocorticoid receptor [4])	Efficacy [5] [%]	Efficacy [6] [%]	pEC50 (Glucocorticoid receptor [7])
CC(C)(C(=O)Nc1nncs1)[C@@H](c1ccccc1)c1ccc2c(cnn2-c2ccc(F)cc2)c1	8.62	86	8.40	8.29	106	93	8.24
CC(C)(C(=O)Nc1nncs1)[C@H](c1ccccc1)c1ccc2c(cnn2-c2ccc(F)cc2)c1	7.04	–	–	8.17	–	50	–

Reference: ChEMBL document CHEMBL2424628, “Discovery of potent and selective nonsteroidal indazolyl amide glucocorticoid receptor agonists” (Bioorg Med Chem Lett, 2013)
